# Laboratory results taken from ChEMBL document CHEMBL1129729, “Orally active fibrinogen receptor antagonists. 2. Amidoximes as prodrugs of amidines” (J Med Chem, 1996).
# Tests used:
# [1] = biological target: Integrin alpha-IIb/beta-3 (Homo sapiens, UniProt P05106+P08514); assay: Inhibition of FG binding to alpha IIb beta-3 integrin; format: protein-complex assay
# Method in brief: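 Binding of fibrinogen to immobilized purified GP IIb-IIIa (αIIbβ3). IC50 was calculated by log-linear regression and is the mean of at least two independent experiments.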
# Homo sapiens [2] = organism: Homo sapiens; assay: Inhibition of platelet aggregation in human platelet rich plasma(h-PRP) induced by adenosine 5-diphosphate (ADP); format: functional
# Method in brief: (§1)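 ADP-induced aggregation of human platelet-rich plasma, measured in vitro. Plasma came from at least two donors. IC50 was read from the inhibition of aggregation.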
# Homo sapiens [3] = organism: Homo sapiens; assay: Inhibition of platelet aggregation of human platelet rich plasma(h-PRP) induced by adenosine 5-diphosphate (ADP).(oral activity in mice); format: functional; settings: read-out: ID50 (the source's name)
# Method in brief: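 Mice got about 100 mg/kg orally, suspended in 10% gelatin (particle <1 µm); one mouse was killed at 1 h and one at 3 h for plasma. Serial dilutions of plasma (100 µL) were mixed with 300 µL human PRP and aggregated with 10 µM ADP (final). Dose divided by the IC50 dilution factor gave ID50; 1 h and 3 h values pooled, mean ± SEM.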
# Homo sapiens [4] = organism: Homo sapiens; assay: Compound was tested for inhibition of platelet aggregation of human platelet rich plasma(h-PRP) induced by adenosine 5-diphosphate (ADP); format: functional; method in brief: as §1
# Sequence of Integrin alpha-IIb/beta-3 (P05106 27-788 limits assumed): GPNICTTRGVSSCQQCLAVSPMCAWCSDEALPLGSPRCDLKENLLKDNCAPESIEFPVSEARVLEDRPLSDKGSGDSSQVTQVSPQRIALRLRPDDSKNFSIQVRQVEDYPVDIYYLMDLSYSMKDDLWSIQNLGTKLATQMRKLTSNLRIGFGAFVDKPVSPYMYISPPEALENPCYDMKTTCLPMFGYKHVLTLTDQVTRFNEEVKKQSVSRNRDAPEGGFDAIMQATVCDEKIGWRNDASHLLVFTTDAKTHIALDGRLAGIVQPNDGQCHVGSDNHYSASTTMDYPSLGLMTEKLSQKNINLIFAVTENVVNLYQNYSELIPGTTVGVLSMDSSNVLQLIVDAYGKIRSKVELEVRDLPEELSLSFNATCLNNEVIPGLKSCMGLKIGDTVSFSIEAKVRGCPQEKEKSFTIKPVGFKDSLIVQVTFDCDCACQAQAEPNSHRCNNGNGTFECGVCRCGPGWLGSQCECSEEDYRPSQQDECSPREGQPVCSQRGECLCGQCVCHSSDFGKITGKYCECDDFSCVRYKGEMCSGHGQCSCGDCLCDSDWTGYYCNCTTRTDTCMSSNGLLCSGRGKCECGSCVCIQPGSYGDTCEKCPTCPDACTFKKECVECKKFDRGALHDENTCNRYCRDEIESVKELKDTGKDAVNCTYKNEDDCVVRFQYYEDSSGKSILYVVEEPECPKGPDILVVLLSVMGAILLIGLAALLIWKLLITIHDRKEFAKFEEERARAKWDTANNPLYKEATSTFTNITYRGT
# Sequence of Integrin alpha-IIb/beta-3 (P08514 32-887 limits assumed): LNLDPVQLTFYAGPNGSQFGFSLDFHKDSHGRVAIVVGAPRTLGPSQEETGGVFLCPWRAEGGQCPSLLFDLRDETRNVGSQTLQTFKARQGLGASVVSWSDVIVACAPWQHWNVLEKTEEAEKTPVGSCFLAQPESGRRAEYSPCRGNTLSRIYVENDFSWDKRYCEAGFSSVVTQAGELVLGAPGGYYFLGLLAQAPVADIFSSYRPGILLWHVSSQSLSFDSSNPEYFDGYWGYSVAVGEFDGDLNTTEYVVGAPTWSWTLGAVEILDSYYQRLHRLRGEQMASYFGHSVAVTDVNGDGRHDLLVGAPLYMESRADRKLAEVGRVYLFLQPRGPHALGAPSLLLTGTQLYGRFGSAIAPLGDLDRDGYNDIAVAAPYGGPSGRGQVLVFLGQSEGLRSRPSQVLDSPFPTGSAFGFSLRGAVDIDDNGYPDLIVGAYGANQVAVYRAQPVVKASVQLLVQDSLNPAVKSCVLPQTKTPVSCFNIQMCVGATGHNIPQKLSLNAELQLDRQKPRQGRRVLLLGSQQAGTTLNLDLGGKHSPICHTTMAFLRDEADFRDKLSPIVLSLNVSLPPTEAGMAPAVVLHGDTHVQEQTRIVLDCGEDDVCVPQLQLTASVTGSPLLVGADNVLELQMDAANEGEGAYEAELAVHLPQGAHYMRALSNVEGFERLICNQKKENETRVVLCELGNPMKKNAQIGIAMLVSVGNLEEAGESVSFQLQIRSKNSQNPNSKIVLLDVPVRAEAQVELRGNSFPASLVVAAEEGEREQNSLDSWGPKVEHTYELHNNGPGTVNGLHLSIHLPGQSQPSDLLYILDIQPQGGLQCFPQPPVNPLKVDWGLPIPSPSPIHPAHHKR
# Sequence of Integrin alpha-IIb/beta-3 (P08514 891-1039 limits assumed): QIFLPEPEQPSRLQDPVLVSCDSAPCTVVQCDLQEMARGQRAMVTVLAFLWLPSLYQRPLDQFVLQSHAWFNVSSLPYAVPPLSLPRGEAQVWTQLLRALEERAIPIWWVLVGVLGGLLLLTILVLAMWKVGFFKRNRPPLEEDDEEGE
IC50 [1],IC50 (Homo sapiens [2]),IC50 (Homo sapiens [4]),Structure (SMILES),ED50 (Homo sapiens [3])
1.4 nM,,33 nM,N=C(N)c1ccc(C(=O)N[C@@H](Cc2ccc(O)cc2)C(=O)N2CCC(OCC(=O)O)CC2)cc1 [LAMIFIBAN],8.5 mg/kg
90 nM,1950 nM,,CCOC(=O)NC(=N)c1ccc(C(=O)N[C@@H](Cc2ccc(O)cc2)C(=O)N2CCC(OCC(=O)O)CC2)cc1,10.7 mg/kg
> 10000 nM,> 100000 nM,,CCOC(=O)NC(=N)c1ccc(C(=O)N[C@@H](Cc2ccc(OC(C)=O)cc2)C(=O)N2CCC(OCC(=O)OC(C)C)CC2)cc1,0.9 mg/kg
51 nM,63 nM,,CCOC(=O)COC1CCN(C(=O)[C@H](Cc2ccc(O)cc2)NC(=O)c2ccc(C(=N)N)cc2)CC1,6.9 mg/kg
> 10000 nM,> 100000 nM,,CCOC(=O)COC1CCN(C(=O)[C@H](Cc2ccc(O)cc2)NC(=O)c2ccc(C(=N)NO)cc2)CC1,2.6 mg/kg

# Further lines, the compound ahead of its results:
Structure (SMILES),IC50 [1],IC50 (Homo sapiens [2]),IC50 (Homo sapiens [4]),ED50 (Homo sapiens [3])
COC(=O)COc1ccc(C(=O)CN(C)C(=O)c2ccc(C(=N)NO)cc2)cc1OCC(=O)OC,> 10000 nM,> 100000 nM,,0.7 mg/kg
CCCCOC(=O)NC(=N)c1ccc(C(=O)N[C@@H](C)C(=O)N2CCC(OCC(=O)OCC)CC2)cc1,> 10000 nM,> 100000 nM,,0.3 mg/kg
CC(C)OC(=O)COc1ccc(C(=O)CN(C)C(=O)c2ccc(C(=N)N)cc2)cc1OCC(=O)OC(C)C,900 nM,345 nM,,11 mg/kg
CCOC(=O)COC1CCN(C(=O)[C@H](C)NC(=O)c2ccc(C(=N)N)cc2)CC1,163 nM,500 nM,,1.8 mg/kg
C[C@H](NC(=O)c1ccc(C(=N)NO)cc1)C(=O)N1CCC(OCC(=O)O)CC1,594 nM,13800 nM,,5.1 mg/kg
C[C@H](NC(=O)c1ccc(C(=N)N)cc1)C(=O)N1CCC(OCC(=O)O)CC1 [RO-44-3888],1.9 nM,38 nM,,5.2 mg/kg
CN(CC(=O)c1ccc(OCC(=O)O)c(OCC(=O)O)c1)C(=O)c1ccc(C(=N)N)cc1,0.4 nM,51 nM,,11.2 mg/kg
CC(C)OC(=O)OC(C)OC(=O)COC1CCN(C(=O)[C@H](C)NC(=O)c2ccc(C(=N)NO)cc2)CC1 (stereo not given in full),> 10000 nM,> 60000 nM,,0.34 mg/kg
CCOC(=O)NC(=N)c1ccc(C(=O)N(C)CC(=O)c2ccc(OCC(=O)OC(C)C)c(OCC(=O)OC(C)C)c2)cc1,> 10000 nM,> 100000 nM,,1.4 mg/kg
CCOC(=O)COC1CCN(C(=O)[C@H](Cc2ccc(O)cc2)NC(=O)c2ccc(C(N)=NC(=O)OCC)cc2)CC1,> 8000 nM,39800 nM,,1.4 mg/kg
